Assay results: ChEMBL document CHEMBL1128606, “Nucleosides and nucleotides. 141. Chemical stability of a new antitumor nucleoside, 2'-C-cyano-2'-deoxy-1-beta-D-arabino-pentofuranosylcytosine in alkaline medium: formation of 2'-C-cyano-2'-deoxy-1-beta-D-ribo-pentofuranosylcytosine and its antitumor activity” (J Med Chem, 1995)
pIC50: −log10 of the molar value.

Tests used:
[1] = Kinetic parameter of epimerization at a salt concentration (0.01 M) of in Tris.HCl buffer(pH 9.0) and 37 degree C (or )in RMPI 1640 cell culture medium containing 10%FCS; assay type: ADME, cell-based; conditions: rmpi 1640, pH 9
Method in brief: (§1)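 Starting nucleoside (3 mg, 0.012 mmol) in 1 mL Tris-HCl (pH 7.5–10.3; 10 mM unless salt varied to 0.01–1 M at pH 9.0) or RPMI 1640 with 10% FCS, 37 °C. Timed samples analyzed by C-18 HPLC, 2.5% aqueous MeOH, 254 nm; peak areas corrected by ε. Rate constants k12, k21, k13, k23 obtained by nonlinear least-squares fit to compartment model; t1/2 reported.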

[2] = Kinetic parameter of epimerization at a salt concentration (0.1 M) of in Tris.HCl buffer(pH 9.0) and 37 degree C (or )in RMPI 1640 cell culture medium containing 10%FCS; assay type: ADME, cell-based; conditions: rmpi 1640, pH 9; method in brief: as §1
[3] = Kinetic parameter of epimerization at a salt concentration (1 M) of in Tris.HCl buffer(pH 9.0) and 37 degree C (or )in RMPI 1640 cell culture medium containing 10%FCS; assay type: ADME, cell-based; conditions: rmpi 1640, pH 9; method in brief: as §1
[4] = Kinetic parameter of epimerization in Tris.HCl buffer at a pH 10.0 (or )in RMPI 1640 cell culture medium containing 10%FCS; assay type: ADME, cell-based; conditions: rmpi 1640, pH 10; method in brief: as §1
[5] = Kinetic parameter of epimerization in Tris.HCl buffer at a pH 7.5 (or )in RMPI 1640 cell culture medium containing 10%FCS; assay type: ADME, cell-based; conditions: rmpi 1640, pH 7.5; method in brief: as §1
[6] = Kinetic parameter of epimerization in Tris.HCl buffer at a pH 8.0 (or )in RMPI 1640 cell culture medium containing 10%FCS; assay type: ADME, cell-based; conditions: rmpi 1640, pH 8; method in brief: as §1
[7] = Kinetic parameter of epimerization in Tris.HCl buffer at a pH 9.0 (or )in RMPI 1640 cell culture medium containing 10%FCS; assay type: ADME, cell-based; conditions: rmpi 1640, pH 9; method in brief: as §1
[8] = Kinetic parameter of epimerization in Tris.HCl buffer at a pH 9.6 (or )in RMPI 1640 cell culture medium containing 10%FCS; assay type: ADME, cell-based; conditions: rmpi 1640, pH 9.6; method in brief: as §1
[9] = Kinetic parameter of epimerization in Tris.HCl buffer at a pH 10.0(or )in RMPI 1640 cell culture medium containing 10%FCS; assay type: ADME, cell-based; conditions: rmpi 1640, pH 10; method in brief: as §1
[10] = Degradation of CNDAC at 0.01 M concentration in Tris-degrees C; assay type: ADME; conditions: Tris buffer; method in brief: as §1
[11] = Degradation of CNDAC at 0.1 M concentration in Tris-degrees C; assay type: ADME; conditions: Tris buffer; method in brief: as §1
[12] = Degradation of CNDAC at 10 pH in Tris-degrees C; assay type: ADME; conditions: Tris buffer, pH 10; method in brief: as §1
[13] = Degradation of CNDAC at 7.5 pH in Tris-degrees C; assay type: ADME; conditions: Tris buffer, pH 7.5; method in brief: as §1
[14] = Degradation of CNDAC at 8 pH in Tris-degrees C; assay type: ADME; conditions: Tris buffer, pH 8; method in brief: as §1
[15] = Degradation of CNDAC at 9 pH in Tris-degrees C; assay type: ADME; conditions: Tris buffer, pH 9; method in brief: as §1
[16] = Degradation of CNDAC at 9.6 pH in Tris-degrees C; assay type: ADME; conditions: Tris buffer, pH 9.6; method in brief: as §1
MKN-74 [17] = experiment: In Vitro cell growth inhibitory activity of CNDAC Stomach Carcinoma MKN-74 (1*10e3) cell lines on 20-min exposure; assay type: functional, cell-based, Homo sapiens
Method in brief: (§2)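 MTT assay. Cells seeded (WiDr 5×10^2, SBC-5 2.5×10^2, MKN-74 1×10^3 per well), 24 h preincubation at 37 °C, 5% CO2. Graded drug concentrations added in tetraplicate for 20 min or 48 h, then washed three times with medium and cultured to 6 days from drug addition. MTT 1 mg/mL for 4 h, DMSO solubilization, A540. IC50 read graphically from dose-response curve.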

MKN-74 [18] = experiment: In Vitro cell growth inhibitory activity of CNDAC Stomach Carcinoma MKN-74 (1*10e3) cell lines on 48-h exposure; assay type: functional, cell-based, Homo sapiens; method in brief: as §2
Mus musculus [19] = experiment: In vivo antileukemic activity of CNDAC against P388 mouse leukemic cells by ip administration of dose 100 (mg/kg/day); assay type: functional
Method in brief: (§3)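 Female CDF1 mice, 6 weeks old (n = 6), implanted ip with 1×10^6 viable P388 cells maintained by weekly ip passage in DBA/2 mice. Drug in saline (0.1 mL/10 g body weight) given ip on days 1–5. T/C is treated vs untreated median survival time. Weight change is day 7 minus day 1 average.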

Mus musculus [20] = experiment: In vivo antileukemic activity of CNDAC against P388 mouse leukemic cells by ip administration of dose 200 (mg/kg/day); assay type: functional; method in brief: as §3
Mus musculus [21] = experiment: In vivo antileukemic activity of CNDAC against P388 mouse leukemic cells by ip administration of dose 50 (mg/kg/day); assay type: functional; method in brief: as §3
Mus musculus [22] = experiment: In vivo antileukemic activity of CNDAC against P388 mouse leukemic cells by ip administration of dose 25 (mg/kg/day); assay type: functional; method in brief: as §3
SBC-5 [23] = experiment: In Vitro cell growth inhibitory activity of CNDAC against Small Cell Lung Carcinoma-5 (2.5*10e2) cells on 20-min exposure; assay type: functional, cell-based; conditions: Homo sapiens, SBC-5, 20 min; method in brief: as §2
SBC-5 [24] = experiment: In Vitro cell growth inhibitory activity of CNDAC against Small Cell Lung Carcinoma-5 (2.5*10e2) cells on 48-h exposure; assay type: functional, cell-based, Homo sapiens; method in brief: as §2
WiDr [25] = experiment: In Vitro cell growth inhibitory activity of CNDAC against Human Colon Carcinoma WiDr 5*10e2 cells on 20- min exposure; assay type: functional, cell-based; method in brief: as §2
WiDr [26] = experiment: In Vitro cell growth inhibitory activity of CNDAC against Human Colon Carcinoma WiDr 5*10e2 cells on 48-h exposure; assay type: functional, cell-based; method in brief: as §2
[27] = Degradation of CNDAC at 1 M concentration in Tris-degrees C; assay type: ADME; conditions: Tris buffer; method in brief: as §1

N#C[C@H]1[C@H](O)[C@@H](CO)O[C@H]1n1ccc(N)nc1=O (stereo in doubt; form 1) [TAS-109]
K12 [1]: 0.88 h⁻¹
K13+K23 [1]: 0.09 h⁻¹
K21 [1]: 0.6 h⁻¹
K12 [2]: 1.88 h⁻¹
K13+K23 [2]: 0.19 h⁻¹
K21 [2]: 1.16 h⁻¹
K12 [3]: 2.31 h⁻¹
K13+K23 [3]: 0.3 h⁻¹
K21 [3]: 1.35 h⁻¹
K12 [4]: 6.18 h⁻¹
K13+K23 [4]: 0.69 h⁻¹
K12 [5]: 0.062 h⁻¹
K13+K23 [5]: 0.009 h⁻¹
K21 [5]: 0.037 h⁻¹
K12 [6]: 0.22 h⁻¹
K13+K23 [6]: 0.02 h⁻¹
K21 [6]: 0.14 h⁻¹
K12 [7]: 0.88 h⁻¹
K13+K23 [7]: 0.09 h⁻¹
K21 [7]: 0.6 h⁻¹
K12 [8]: 2.14 h⁻¹
K13+K23 [8]: 0.26 h⁻¹
K21 [8]: 1.41 h⁻¹
K21 [9]: 4.07 h⁻¹
half-life [10]: 60 min
half-life [11]: 30 min
half-life [12]: 8.4 min
half-life [13]: 38 h
half-life [14]: 240 min
half-life [15]: 60 min
half-life [16]: 27 min
pIC50 (MKN-74 [17]): 4.60
pIC50 (MKN-74 [18]; Homo sapiens, MKN-74, 48 h): 6.82
T/C (Mus musculus [19]): 311%
T/C (Mus musculus [20]): 333%
T/C (Mus musculus [21]): 300%
T/C (Mus musculus [22]): 300%
Weight change (Mus musculus [22]): 0.3 g
pIC50 (SBC-5 [23]): 5.15
pIC50 (SBC-5 [24]; Homo sapiens, SBC-5, 48 h): 6.65
pIC50 (WiDr [25]): 4.78
pIC50 (WiDr [26]; Homo sapiens, WiDr, 48 h): 6.80
half-life [27]: 21 min

N#C[C@H]1[C@H](O)[C@@H](CO)O[C@H]1n1ccc(N)nc1=O (stereo in doubt; form 2) [TAS-109]
pIC50 (MKN-74 [17]): 3.58
pIC50 (MKN-74 [18]; mkn-74): 6.69
T/C (Mus musculus [19]): 180%
Weight change (Mus musculus [19]): 0.7 g
T/C (Mus musculus [20]): 203%
Weight change (Mus musculus [20]): 0.9 g
T/C (Mus musculus [21]): 164%
Weight change (Mus musculus [21]): 0.9 g
T/C (Mus musculus [22]): 138%
Weight change (Mus musculus [22]): 1.6 g
pIC50 (SBC-5 [23]): 5.15
pIC50 (SBC-5 [24]; sbc-5): 6.44
pIC50 (WiDr [25]): 4.78
pIC50 (WiDr [26]; widr): 6.51
